Data published in publication PMC5241585 (International Journal for Parasitology: Drugs and Drug …, 2016).
Like-named read-outs stand apart in the source and are kept apart here. Marks after values point to notes of the source that are not given here.

Experiments:
[1] = tested on: Human Embryonic Kidney (HEK 293) cells; details: read-out: HEK 293 IC50; previously published; ref Engel et al., 2015; cited from earlier work
[2] = tested on: human Neonatal Foreskin Fibroblast (NFF) cells; details: read-out: NFF IC50; previously published; ref Engel et al., 2015; cited from earlier work
P. falciparum 3D7 = P. falciparum 3D7 3H-hypoxanthine incorporation growth inhibition assay; assay type: cell-based; details: Plasmodium falciparum, 3D7, 48 h, read-out: P. falciparum 3D7 IC50
[3] = tested on: free L. donovani promastigotes; experiment: Resazurin reduction assay, L. donovani promastigotes; assay type: cell-based, Leishmania donovani; details: for inhibition at 20 µM: Leishmania donovani, read-out: inhibition of free L. donovani promastigotes
P. knowlesi A1H.1 = P. knowlesi A1H.1 3H-hypoxanthine incorporation growth inhibition assay; assay type: cell-based; details: Plasmodium knowlesi, 48 h, read-out: P. knowlesi A1H.1 IC50
P. berghei QIMR = experiment: In vivo anti-Plasmodium efficacy in infected BALB/c mice; details: for peripheral blood parasitemia compared to vehicle-only control mice: 25 mg/kg oral gavage twice daily for four days; for days after infection with significant reduction in parasitemia (P < 0.05): 25 mg/kg orally twice daily for four days
Method in brief: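 Female BALB/c mice, 6–8 weeks old, six per group, infected i.p. with […] P. berghei QIMR-infected erythrocytes from a passage mouse. Oral gavage of 25 mg/kg test compound in DMSO/PBS (100 μL) twice daily for four days, starting 2 h p.i. with 4 h between doses. Chloroquine 10 mg/kg oral twice daily for three days. Giemsa thin smears read daily from day 4 (>800 erythrocytes per mouse).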

[4] = cited from earlier work
[5] = Oral pharmacokinetics in mice; details: mice dosed orally with 50 mg/kg; ref Yeo et al., 2007
Plasmodium parasites = experiment: Ratios derived from Table 1 IC50 values; assay type: cell-based
S. mansoni adult worms = experiment: Adult worm pair stability and egg laying in culture; assay type: cell-based, Schistosoma mansoni
Method in brief: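 S. mansoni adult worm pairs kept in culture with test compound at 10 μM. Pairing and egg laying expressed as mean % of DMSO control (set to 100%). Praziquantel (10 μM) served as control. Run in triplicate on two separate occasions.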

[6] = Oral pharmacokinetics in humans; assay type: in vivo
[7] = female BALB/c nude mice, oral 50 mg/kg; ref Yeo et al., 2007; cited from earlier work
[8] = humans, 15–80 mg oral panobinostat, ref Prince et al., 2009
[9] = humans, 200–600 mg oral vorinostat, ref Kavanaugh et al., 2010

O=C(/C=C/c1cccc(S(=O)(=O)Nc2ccccc2)c1)NO [Belinostat]
IC50 [1]: 1420 nM | IC50 [2]: 2370 nM | IC50 (P. falciparum 3D7): 170 nM | inhibition at 20 µM [3]: 20 to 35% | IC50 (P. knowlesi A1H.1): 190 nM

CCN(CC)CCCC(C)Nc1ccnc2cc(Cl)ccc12 (stereo not drawn) [Chloroquine]
peripheral blood parasitemia (P. berghei QIMR; 10 mg/kg orally twice daily beginning 2 h p.i., data not shown): did not develop detectable peripheral blood parasitemia | IC50 [2]: 48900 nM | IC50 (P. falciparum 3D7): 10 nM | IC50 (P. knowlesi A1H.1): 10 nM

Cc1[nH]c2ccccc2c1CCNCc1ccc(/C=C/C(=O)NO)cc1 [Panobinostat]
peripheral blood parasitemia compared to vehicle-only control mice (P. berghei QIMR): significant reduction | reduction in mean peripheral parasitemia compared to vehicle-only control (P. berghei QIMR; 25 mg/kg oral gavage twice daily, days 4-10): 2–3 fold | survival compared to vehicle control group (P. berghei QIMR; 25 mg/kg oral gavage twice daily, p = 0.0013): significantly improved | days after infection with significant reduction in parasitemia (P < 0.05) (P. berghei QIMR): 4 to 10 days | adverse effects in humans ([4]; 20 mg oral dose, ref FARYDAK product sheet (Novartis)): adverse effects are commonly reported | AUC0−∞ [4, 8]: 183–373 ng⋅h/mL | Cmax [4, 8]: 23 to 71 ng/mL | t1/2 [4, 8]: 16–30 ^d h | mean Cmax ([4]; humans, single oral dose 20 mg, ref European Medicines Agency, 2015): 24.3 (±12) ng/mL | half-life longer than vorinostat [5]: > 2 fold | IC50 [1]: 180 nM | IC50 [2]: 70 nM | greater inhibitory potency against Plasmodium parasites in vitro than vorinostat (Plasmodium parasites; from Table 1 IC50 values): 40–60 fold | IC50 (P. falciparum 3D7): 4 nM | inhibition at 10 µM (S. mansoni adult worms; Schistosoma mansoni, read-out: inhibition of adult worm pairing): 30 to 40% | inhibition at 10 µM (S. mansoni adult worms; Schistosoma mansoni, read-out: inhibition of egg production): ~50% | inhibition at 20 µM [3]: 20 to 35% | half-life in humans compared to mice ([6]; from Table 2 values): 6–10 fold | oral bioavailability (F%) in humans compared to mice ([6]; from Table 2 values): approximately five | Cmax ([6]; human, in vivo, po, 20 mg): ~70 nM | IC50 (P. knowlesi A1H.1): 9 nM

C/C=C1\NC(=O)[C@H]2CSSCC/C=C/[C@H](CC(=O)N[C@H](C(C)C)C(=O)N2)OC(=O)[C@H](C(C)C)NC1=O [Romidepsin]
IC50 [1]: < 5 nM | IC50 [2]: 1 nM | selectivity for the parasite over NFF or HEK 293 cells (Plasmodium parasites; P. knowlesi vs human cells, in abstract): not selective | IC50 (P. falciparum 3D7): 140 nM | inhibition of adult worm pairing (S. mansoni adult worms; 10 μM): completely inhibited | inhibition of egg production (S. mansoni adult worms; 10 μM): completely inhibited | inhibition of free L. donovani promastigotes ([3]; 20 μM): no growth inhibition | IC50 (P. knowlesi A1H.1): 210 nM

O=C(CCCCCCC(=O)Nc1ccccc1)NO [Vorinostat]
peripheral blood parasitemia compared to vehicle-only control mice (P. berghei QIMR): significant reduction | days after infection with significant reduction in parasitemia (P < 0.05) (P. berghei QIMR): 4 to 7 days | AUC0−∞ [4, 9]: 1698 ng⋅h/mL | Cmax [4, 9]: 658 ng/mL | AUC0−∞ [7]: 619 ng⋅h/mL

O=C(C1CCCCC1)N1CC(=O)N2CCc3ccccc3C2C1 (stereo not drawn) [praziquantel]
effect on adult worms (S. mansoni adult worms; 10 μM): induced the death of adult worms | viability at 10 µM (S. mansoni adult worms; Schistosoma mansoni, read-out: adult worm viability): 10%
